Results pooled from the literature.
Protocols differ between the studies behind these lines.
Target: Mitogen-activated protein kinase kinase kinase 3 (MAP3K3, Homo sapiens, UniProt Q99759)
Residues used in one study (Q99759 1-626): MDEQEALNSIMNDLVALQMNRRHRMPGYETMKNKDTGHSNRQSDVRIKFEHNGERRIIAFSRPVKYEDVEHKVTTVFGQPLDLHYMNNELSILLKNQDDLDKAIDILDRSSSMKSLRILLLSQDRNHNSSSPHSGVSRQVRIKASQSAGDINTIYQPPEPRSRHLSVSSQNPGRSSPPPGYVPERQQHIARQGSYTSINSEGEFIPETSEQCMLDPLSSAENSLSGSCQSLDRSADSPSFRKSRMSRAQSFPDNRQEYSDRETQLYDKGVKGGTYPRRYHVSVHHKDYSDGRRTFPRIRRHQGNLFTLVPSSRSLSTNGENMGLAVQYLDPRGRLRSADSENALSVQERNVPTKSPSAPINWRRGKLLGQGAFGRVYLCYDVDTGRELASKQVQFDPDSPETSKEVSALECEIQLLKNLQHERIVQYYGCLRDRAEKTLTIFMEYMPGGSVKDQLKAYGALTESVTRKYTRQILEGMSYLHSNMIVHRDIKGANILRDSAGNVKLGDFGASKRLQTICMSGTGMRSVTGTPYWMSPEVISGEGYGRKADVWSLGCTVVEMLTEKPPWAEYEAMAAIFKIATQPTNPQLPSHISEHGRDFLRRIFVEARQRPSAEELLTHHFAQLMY

| SMILES | test | setting | quantity | value |
| --- | --- | --- | --- | --- |
| Cc1nn(C)cc1-c1nc2c(N3CCN(Cc4ccc(Cl)cc4)CC3)c(Cl)cnc2[nH]1 | binding, competition with immobilised ligand | 1 µM | remaining binding | 91% |
| COCc1c(-c2cc3cc(C)cc(OC)c3s2)c2c(N)ncnn2c1CN1CCNC(=O)C1 | cell-free assay, competition with immobilised ligand | 1 µM | inhibition | 95.3% |
| COc1ncccc1-c1cnn2ccc(N3CCN(C(=O)OC(C)C)CC3)nc12 | binding, competition with immobilised ligand | 1 µM | remaining binding | 100% |
| Cn1cc(-c2cccc(N3CCc4c(sc5c4CC(C)(C)C5)C3=O)c2CO)cc(Nc2ccncn2)c1=O | enzyme activity, inhibitor | 1 µM | inhibition | 3% |
| Nc1ncc(-c2nc(N3CCOCC3)nc(N3CCOCC3)n2)c(C(F)F)n1 | binding, competition with immobilised ligand | 10 µM | remaining binding | 72% |
| CC(C)(C)c1cc(C=C(C#N)C#N)cc(Br)c1O | enzyme activity, inhibitor | 0.5 µM | remaining activity | 118% |
| Cn1cc(-c2cc(F)cc(N3CCn4c(cc5c4CCCC5)C3=O)c2CO)cc(Nc2ccc(N3CCN(C4COC4)CC3)cn2)c1=O | enzyme activity, inhibitor | 0.1 µM | inhibition | 1% |
| O=c1[nH]c2ccccc2n1C1CCN(Cc2ccc(-c3[nH]c4cc5ncnc5cc4nc3-c3ccccc3)cc2)CC1 | cell-free assay | 0.5 µM | remaining signal | 101% |
| Cn1cncc1[C@@](O)(COc1ccc(C#N)cc1-c1ccc(OC(F)(F)F)cc1)c1ccc(C#N)cc1 | cell-free assay, competition with immobilised ligand | 1 µM | remaining binding | 81% |
